Laboratory results reported in ChEMBL document CHEMBL1152591, “Design, synthesis and structure-activity relationship of 2-(3',4',5'-trimethoxybenzoyl)-benzo[b]furan derivatives as a novel class of inhibitors of tubulin polymerization” (Bioorg Med Chem, 2009).

How the values were obtained:
[1] = tested on: FM3A; test: Cytotoxicity against mouse FM3A0 cells after 2 days; format: functional, cell-based; conditions: 48 h
[2] = tested on: K562; test: Cell cycle arrest in human K562 cells assessed as accumulation at G1 phase at 26 nM after 24 hrs by flow cytometry; format: functional
Summary of the method: (§1)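 K562 leukaemia cells were cultured for 24 h with compound at one fixed concentration. DNA content per cell was measured by the standard propidium iodide procedure and flow cytometry. Proportions of cells in the sub-G0–G1 (apoptotic), G0–G1, S and G2–M peaks were compared with an untreated control.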

[3] = tested on: HeLa; test: Cytotoxicity against human HeLa cells after 2 days; format: functional, cell-based; conditions: 48 h
[4] = tested on: L1210; test: Cytotoxicity against mouse L1210 cells after 2 days; format: functional, cell-based; conditions: L1210, 48 h
Summary of the method: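 Cells were incubated with the compounds at 37 °C for two days, then counted on a Coulter counter. IC50 is the concentration that inhibits cell proliferation by 50%.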

[5] = Inhibition of bovine tubulin polymerization; design: species or system Bos taurus
Summary of the method: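 Purified bovine brain tubulin (10 μM) in glutamate buffer was preincubated with varying compound concentrations at 30 °C, then cooled to 0 °C. GTP was added and the mixture warmed to 30 °C in a recording spectrophotometer. Assembly was followed by turbidity.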

[6] = tested on: K562; test: Cell cycle arrest in human K562 cells assessed as accumulation at S phase at 26 nM after 24 hrs by flow cytometry; format: functional; summary of the method: as §1
[7] = tested on: K562; test: Cell cycle arrest in human K562 cells assessed as accumulation at G2 phase at 26 nM after 24 hrs by flow cytometry; format: functional; summary of the method: as §1
[8] = tested on: K562; test: Cell cycle arrest in human K562 cells assessed as accumulation at sub-G0/G1 phase at 26 nM after 24 hrs by flow cytometry; format: functional; summary of the method: as §1
[9] = organism: Bos taurus; test: Displacement of [3H]colchicine from bovine tubulin at 5 uM
Summary of the method: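 Reaction mixtures held 1 μM bovine brain tubulin, 5 μM [3H]colchicine and 5 μM test compound. Inhibition of radiolabelled colchicine binding to tubulin is expressed as percent inhibition.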

[10] = Cytotoxicity against human Molt4/C8 cells after 2 days; conditions: MOLT-4, 48 h

COc1ccc2c(C)c(C(=O)c3cc(OC)c(OC)c(OC)c3)oc2c1
IC50 [1]: 27 nM
Activity [2]: 2.19%
IC50 [3]: 3.2 nM
IC50 [4]: 24 nM
IC50 [5]: 550 nM
Activity [6]: 16.62%
Activity [7]: 81.19%
Activity [8]: 4.9%
Activity [9]: 97%
IC50 [10]: 19 nM
